Results on 29 molecules are retold here after ChEMBL document CHEMBL3612025, “Synthesis and biological evaluation of novel aromatic-heterocyclic biphenyls as potent anti-leukemia agents” (Eur J Med Chem, 2015).

Test [1] deals with K562. In words: Antiproliferative activity against human K562 cells after 48 hrs by MTT assay. Type of test: functional, cell-based. The settings on record: K562, 48 h. In outline: (§1)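 Human CML K562 line grown in RPMI-1640 with 10% FBS, penicillin G and streptomycin (100 units/ml each) at 37°C, 5% CO2. 2000 cells/well were seeded and compounds were added at four concentrations 48 h later, in triplicate. After 48 h exposure, MTT (5 mg/ml) was added for 4 h. Formazan was dissolved in DMSO and read at 490 nm. IC50 is the mean of three experiments.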
(In general: Tetrazolium assays rely on reduction of a dye to a coloured formazan, in cell work by metabolically active cells.)

A further test deals with Bcr/Abl fusion protein (Homo sapiens, UniProt P00519). In words: Inhibition of Bcr-Abl (unknown origin) after 60 mins by luminescent kinase assay. Type of test: protein assay.
Chain of Bcr/Abl fusion protein (P00519 whole entry, the tested form may be a part): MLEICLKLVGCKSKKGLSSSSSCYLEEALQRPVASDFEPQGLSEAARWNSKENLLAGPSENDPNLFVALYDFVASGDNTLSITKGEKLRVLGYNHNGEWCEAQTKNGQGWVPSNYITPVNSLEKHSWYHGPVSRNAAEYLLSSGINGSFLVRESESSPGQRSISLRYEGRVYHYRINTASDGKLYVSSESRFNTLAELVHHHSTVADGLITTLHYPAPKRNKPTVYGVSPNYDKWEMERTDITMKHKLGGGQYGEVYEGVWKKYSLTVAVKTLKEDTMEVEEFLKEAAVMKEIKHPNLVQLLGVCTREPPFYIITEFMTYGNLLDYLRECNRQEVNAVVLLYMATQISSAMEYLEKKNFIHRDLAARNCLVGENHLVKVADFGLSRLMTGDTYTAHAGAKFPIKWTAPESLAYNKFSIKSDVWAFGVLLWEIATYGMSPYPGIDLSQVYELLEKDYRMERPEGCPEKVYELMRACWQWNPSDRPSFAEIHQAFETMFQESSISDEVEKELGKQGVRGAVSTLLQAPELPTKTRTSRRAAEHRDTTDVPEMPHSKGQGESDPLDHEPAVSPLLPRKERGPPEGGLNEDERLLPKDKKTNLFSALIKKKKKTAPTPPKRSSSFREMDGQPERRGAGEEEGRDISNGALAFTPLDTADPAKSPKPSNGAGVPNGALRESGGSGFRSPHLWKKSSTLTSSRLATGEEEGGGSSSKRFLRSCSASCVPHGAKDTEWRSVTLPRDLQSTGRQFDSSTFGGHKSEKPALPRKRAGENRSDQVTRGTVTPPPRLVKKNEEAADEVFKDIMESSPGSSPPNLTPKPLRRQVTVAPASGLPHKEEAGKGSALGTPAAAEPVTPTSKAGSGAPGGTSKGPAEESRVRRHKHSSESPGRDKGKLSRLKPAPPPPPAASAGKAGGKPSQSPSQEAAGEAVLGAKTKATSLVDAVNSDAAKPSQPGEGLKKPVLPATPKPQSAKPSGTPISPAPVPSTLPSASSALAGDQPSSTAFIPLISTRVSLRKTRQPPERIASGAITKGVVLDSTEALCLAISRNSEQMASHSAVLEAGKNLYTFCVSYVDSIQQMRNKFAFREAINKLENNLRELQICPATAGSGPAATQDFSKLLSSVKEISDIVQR
Chain of Bcr/Abl fusion protein (P11274 whole entry, further chain, the tested form may be a part): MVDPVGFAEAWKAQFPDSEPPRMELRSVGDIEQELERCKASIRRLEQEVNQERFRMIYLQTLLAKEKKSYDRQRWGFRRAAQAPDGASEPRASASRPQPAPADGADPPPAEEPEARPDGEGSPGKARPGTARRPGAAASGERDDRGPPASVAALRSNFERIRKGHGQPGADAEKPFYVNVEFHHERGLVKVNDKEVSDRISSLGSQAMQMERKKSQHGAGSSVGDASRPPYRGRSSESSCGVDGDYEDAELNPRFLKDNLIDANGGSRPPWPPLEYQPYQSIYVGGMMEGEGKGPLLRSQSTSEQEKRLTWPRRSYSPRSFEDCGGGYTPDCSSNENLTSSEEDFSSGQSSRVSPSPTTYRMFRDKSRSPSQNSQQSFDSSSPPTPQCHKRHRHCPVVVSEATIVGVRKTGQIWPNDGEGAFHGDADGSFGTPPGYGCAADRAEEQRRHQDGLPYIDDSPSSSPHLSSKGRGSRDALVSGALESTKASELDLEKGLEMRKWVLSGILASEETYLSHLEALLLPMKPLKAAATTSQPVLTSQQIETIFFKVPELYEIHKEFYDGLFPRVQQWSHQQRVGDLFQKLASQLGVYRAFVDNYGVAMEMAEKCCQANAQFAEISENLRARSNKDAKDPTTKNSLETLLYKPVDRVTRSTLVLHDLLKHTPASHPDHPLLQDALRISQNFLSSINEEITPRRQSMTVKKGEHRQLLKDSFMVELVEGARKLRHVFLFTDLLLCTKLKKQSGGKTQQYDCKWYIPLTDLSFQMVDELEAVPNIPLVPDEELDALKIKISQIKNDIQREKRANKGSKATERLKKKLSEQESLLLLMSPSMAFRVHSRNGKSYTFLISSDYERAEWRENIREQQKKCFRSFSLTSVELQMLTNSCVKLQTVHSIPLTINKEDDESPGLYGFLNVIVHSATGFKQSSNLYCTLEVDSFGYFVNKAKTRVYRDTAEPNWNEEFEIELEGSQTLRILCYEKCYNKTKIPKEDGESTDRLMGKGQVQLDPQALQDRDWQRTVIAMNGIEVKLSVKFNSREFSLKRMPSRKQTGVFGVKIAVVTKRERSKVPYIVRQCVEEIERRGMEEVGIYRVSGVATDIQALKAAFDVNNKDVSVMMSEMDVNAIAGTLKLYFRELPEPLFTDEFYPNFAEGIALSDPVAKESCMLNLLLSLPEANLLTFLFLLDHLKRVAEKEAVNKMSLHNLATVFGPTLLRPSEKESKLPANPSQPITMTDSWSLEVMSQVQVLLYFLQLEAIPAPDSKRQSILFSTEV
The test system of test [2] is K562. In words: Antiproliferative activity against imatinib-resistant human K562 cells after 48 hrs by MTT assay. The settings on record: K562, 48 h. Format: functional, cell-based. In outline: as §1

As a reminder, the IC50 is the point on the concentration scale where inhibition reaches its midpoint.

Where only a bound is given, the exact number is not on record here.

As for `O=C(c1ccc(-c2ccccn2)cc1)N1CCN(C(=O)c2cccc(F)c2)CC1`, in the test with K562 [1], the IC50 is above 500 µM.

As for `O=C(c1ccc(-c2ccccn2)cc1)N1CCN(C(=O)c2cccc(C(F)(F)F)c2)CC1`, the IC50 against Bcr/Abl fusion protein and in the test with K562 [1] was above 500 µM in each case.

In the case of `COc1cccc(C(=O)N2CCN(C(=O)c3ccc(-c4ccccn4)cc3)CC2)c1`, the IC50 on Bcr/Abl fusion protein came out at 0.066 µM; with K562 [2], 57.3 µM; in the test on K562 [1], 12.5 µM.

Take `CC(C)(C)c1ccc(C(=O)N2CCN(C(=O)c3ccc(-c4ccccn4)cc3)CC2)cc1`: the IC50 at Bcr/Abl fusion protein was determined as 1.16 µM; in the test with K562 [1], 178 µM.

With `CN(C)c1cccc(C(=O)N2CCN(C(=O)c3ccc(-c4ccccn4)cc3)CC2)c1`, the values for the IC50 on Bcr/Abl fusion protein and in the test with K562 [1] were 45.6 µM and 29.7 µM, respectively.

`O=C(c1ccc(-c2cccnc2)cc1)N1CCN(C(=O)c2cccc(C(F)(F)F)c2)CC1`: it took 346 µM to reach half-maximal inhibition in the test with K562 [1] (IC50).

Regarding `O=C(c1ccc(-c2cccnc2)cc1)N1CCN(C(=O)c2cccc(F)c2)CC1`, the IC50 on Bcr/Abl fusion protein is 0.276 µM; with K562 [2], 81.6 µM; in the test with K562 [1] it was 63.4 µM.

In the case of `COc1cccc(C(=O)N2CCN(C(=O)c3ccc(-c4cccnc4)cc3)CC2)c1`, the IC50 on Bcr/Abl fusion protein amounted to 60.7 µM; in the test on K562 [1] it was 140 µM.

`CN(C)c1cccc(C(=O)N2CCN(C(=O)c3ccc(-c4cccnc4)cc3)CC2)c1` had an IC50 in the test on K562 [1] above 500 µM.

For the molecule `Cc1ccnc(-c2ccc(C(=O)N3CCN(C(=O)c4cccc(C(F)(F)F)c4)CC3)cc2)c1`, the figures for the half-inhibitory concentration (IC50) against Bcr/Abl fusion protein, with K562 [2] and in the test on K562 [1] were 0.112 µM, 947 µM and 41.6 µM, respectively.

Take `Cc1ccnc(-c2ccc(C(=O)N3CCN(C(=O)c4cccc(F)c4)CC3)cc2)c1`: the IC50 at Bcr/Abl fusion protein was 63.3 µM; with K562 [2], above 1000 µM; with K562 [1] it was 74.2 µM.

Take `COc1cccc(C(=O)N2CCN(C(=O)c3ccc(-c4cc(C)ccn4)cc3)CC2)c1`: the values for the IC50 on Bcr/Abl fusion protein, in the test with K562 [2] and in the test on K562 [1] were 0.94 µM, 494 µM and 76.1 µM, respectively.

With `Cc1ccnc(-c2ccc(C(=O)N3CCN(C(=O)c4ccc(C(C)(C)C)cc4)CC3)cc2)c1`, the IC50 against Bcr/Abl fusion protein was above 500 µM; with K562 [1], 58.3 µM.

Take `Cc1ccnc(-c2ccc(C(=O)N3CCN(C(=O)c4cccc(N(C)C)c4)CC3)cc2)c1`: the IC50 on Bcr/Abl fusion protein came to 19.1 µM; with K562 [1], 31.4 µM.

Regarding `Cc1ccc(-c2ccc(C(=O)N3CCN(C(=O)c4cccc(C(F)(F)F)c4)CC3)cc2)cn1`, it took 47.1 µM to reach half-maximal inhibition in the test with K562 [1] (IC50).

`Cc1ccc(-c2ccc(C(=O)N3CCN(C(=O)c4cccc(F)c4)CC3)cc2)cn1`: the IC50 was above 500 µM at Bcr/Abl fusion protein and 64.5 µM in the test with K562 [1].

With `COc1cccc(C(=O)N2CCN(C(=O)c3ccc(-c4ccc(C)nc4)cc3)CC2)c1`, the figures for the IC50 on Bcr/Abl fusion protein, with K562 [2] and in the test with K562 [1] were 0.143 µM, 304 µM and 261 µM, respectively.

As for `Cc1ccc(-c2ccc(C(=O)N3CCN(C(=O)c4cccc(N(C)C)c4)CC3)cc2)cn1`, the 50% inhibitory concentration (IC50) against Bcr/Abl fusion protein is above 500 µM; in the test on K562 [1] it was 110 µM.

For `O=C(c1ccc(-c2cccs2)cc1)N1CCN(C(=O)c2cccc(F)c2)CC1`, the IC50 is 5.05 µM at Bcr/Abl fusion protein and 13.5 µM in the test on K562 [1].

As for `COc1cccc(C(=O)N2CCN(C(=O)c3ccc(-c4cccs4)cc3)CC2)c1`, the IC50 against Bcr/Abl fusion protein was determined as 89.7 µM; in the test with K562 [1], 152 µM.

`O=C(c1ccc(Br)cc1)N1CCN(C(=O)c2ccc(-c3cccs3)cc2)CC1`: the IC50 was 0.073 µM at Bcr/Abl fusion protein, 86.3 µM with K562 [2] and 29.9 µM in the test with K562 [1].

Regarding `CN(C)c1cccc(C(=O)N2CCN(C(=O)c3ccc(-c4cccs4)cc3)CC2)c1`, the half-inhibitory concentration (IC50) was determined as 0.321 µM on Bcr/Abl fusion protein and 96.7 µM in the test on K562 [1].

`O=C(c1ccc(-c2cccs2)cc1)N1CCN(C(=O)c2ccc(Cl)cc2Cl)CC1` returned an IC50 in the test on K562 [1] of 30.5 µM.

Regarding `O=C(c1ccc(-c2nccs2)cc1)N1CCN(C(=O)c2cccc(F)c2)CC1`, the IC50 is 444 µM at Bcr/Abl fusion protein and above 500 µM in the test with K562 [1].

In the case of `COc1cccc(C(=O)N2CCN(C(=O)c3ccc(-c4nccs4)cc3)CC2)c1`, the IC50 against Bcr/Abl fusion protein was 0.016 µM; in the test with K562 [2] it was 492 µM; in the test on K562 [1], 271 µM.

Consider `O=C(c1ccc(Br)cc1)N1CCN(C(=O)c2ccc(-c3nccs3)cc2)CC1`, for which the IC50 was 0.421 µM at Bcr/Abl fusion protein and above 500 µM with K562 [1].

As to `CN(C)c1cccc(C(=O)N2CCN(C(=O)c3ccc(-c4nccs4)cc3)CC2)c1`, the IC50 was determined as 1.84 µM at Bcr/Abl fusion protein and 117 µM in the test with K562 [1].

As to `O=C(c1ccc(-c2nccs2)cc1)N1CCN(C(=O)c2ccc(Cl)cc2Cl)CC1`, the IC50 against Bcr/Abl fusion protein and with K562 [1] was above 500 µM each time.

Turning to `Cc1ccc(NC(=O)c2ccc(CN3CCN(C)CC3)cc2)cc1Nc1nccc(-c2cccnc2)n1` [IMATINIB], the IC50 in the test on K562 [2] was 15.7 µM; in the test on K562 [1] it was 1.16 µM.
